Series [1] has as its system Cavia porcellus. As to the kind of experiment: Percent protection was determined from the time delay to the onset of dyspnea compared to that of control guinea pig at a concentration of 126 uM/kg. Type of series: functional. The essentials: (§1)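 Conscious guinea pigs were pretreated ip with indomethacin (10 mg/kg) and propranolol (5 mg/kg). Compound was given orally in poly(ethylene glycol) 60 min before challenge with aerosolized 60 µM LTD4 for up to 5 min. End point was labored abdominal breathing, scored blind. % protection = (drug time − mean control time)/(max aerosol time − mean control time) × 100, with at least two vehicle animals per run.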

The species named for series [2] is Cavia porcellus. As to the kind of experiment: Percent inhibition of the LTE4- induced contraction of guinea pig tracheal spirals at the concentration of 0.33 uM. Format: functional. Conditions: Trachea. The procedure, abridged:
(§2)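 Guinea pig trachea cut into spiral strips, each trachea split into paired sections. Tissue bath at 37 °C in modified Krebs buffer gassed with 95% O2/5% CO2, 2 g resting tension, 60 min stabilization. After reproducible responses to 10 nM LTE4, compound was added for 10 min, then LTE4 challenge repeated. Percent inhibition is the 2nd vs 3rd response, adjusted by subtracting the vehicle-treated paired section. Paired t test, p < 0.05.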

The species entered for series [3] is Cavia porcellus. Description: Percent inhibition of the BaCl2 - induced contraction of guinea pig tracheal spirals at concentration of 100 uM. Format: functional. Conditions: Trachea. The procedure, abridged: (§3)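 Guinea pig tracheal strips contracted with barium chloride. Compound was tested at 100 µM, and the read-out is percent inhibition of the BaCl2-induced contraction.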

For series [4], the species on record is Cavia porcellus. As to the kind of experiment: (§4) Percent inhibition of the BaCl2 - induced contraction of guinea pig tracheal spirals at concentration of 100 uM; Not significant. Format: functional. Conditions: Trachea. The procedure, abridged: as §3
Series [5] is filed under the species Cavia porcellus. As to the kind of experiment: Percent inhibition of the LTE4- induced contraction of guinea pig tracheal spirals at the concentration of 0.5 uM. Type of series: functional. Conditions: Trachea. The procedure, abridged:
as §2

The species entered for series [6] is Cavia porcellus. The description is as §4. Type of series: functional. Conditions: Trachea. The essentials: as §3
Series [7] is filed under the species Cavia porcellus. Description: Percent inhibition of the LTE4- induced contraction of guinea pig tracheal spirals at the concentration of 1.0 uM; Not significant. Format: functional. Conditions: Trachea. The procedure, abridged:
as §2

The species named for series [8] is Cavia porcellus. Description: Percent inhibition of the LTE4- induced contraction of guinea pig tracheal spirals at the concentration of 5 uM; Not significant. Type of series: functional. Conditions: Trachea. The procedure, abridged:
as §2

The nature of series [9]: pKB value of the compound. The essentials: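 Guinea pig tracheal strips at 37 °C in Krebs buffer. Cumulative LTE4 concentration-response curves were built in log increments, with responses expressed as % of the maximum to 30 µM carbachol. Antagonist was incubated 30 min before the curve, with vehicle on paired controls. EC50 came from linear regression. KB = [antagonist]/(dose ratio − 1) by the Furchgott method. One curve per tissue.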

For series [10], the species on record is Cavia porcellus. Description: Percent inhibition of the LTE4- induced contraction of guinea pig tracheal spirals at concentration of 5 uM. Format: functional. Conditions: Trachea. The procedure, abridged: as §2
Series [11] is described as follows: Selectivity ratio of the compound. Format: functional.
The species entered for series [12] is Cavia porcellus. Description: Percent inhibition of the LTE4- induced contraction of guinea pig tracheal spirals at the concentration of 0.1 uM. Format: functional. Conditions: Trachea. The procedure, abridged: as §2
The test system of series [13] is Cavia porcellus. Description: Percent protection was determined from the time delay to the onset of dyspnea compared to that of control guinea pig at a concentration of 100 uM/kg. Format: functional. The essentials:
as §1

Activity calls are given as the source filed them. The rule behind the calls is not given here.

As to `CCCCOC(=O)Nc1ccc2cnn(Cc3ccc(C(=O)O)cc3OC)c2c1`, the Protection in the series on Cavia porcellus [1] came out at 33%. The inhibition at 0.33 µM in the series filed under Cavia porcellus [2] was determined as 56%. This compound also registered an inhibition at 100 µM in the series listed under Cavia porcellus [3] of 41%.

`CCCCC(CC)C(=O)Nc1ccc2cnn(Cc3ccc(C(=O)O)cc3OC)c2c1` (stereo not given) displayed an inhibition at 0.33 µM in the series filed under Cavia porcellus [2] of 56%. For the same compound, the inhibition result in the series filed under Cavia porcellus [4] is “inactive”.

Compound `CCCCOC(=O)Nc1ccc2ccn(Cc3ccc(C(=O)O)cc3OC)c2c1` returned an inhibition at 0.5 µM in the series filed under Cavia porcellus [5] of 54%.

For `CCC(C(=O)Nc1ccc2cnn(Cc3ccc(C(=O)O)cc3OC)c2c1)c1ccccc1` (stereo not given), the inhibition entry in the series filed under Cavia porcellus [6] is “inactive”. This compound also returned an inhibition at 0.33 µM in the series listed under Cavia porcellus [2] of 30%.

Take `COc1cc(C(=O)O)ccc1Cn1ccc2ccc(NC(=O)OC3CCCCC3)cc21`: in the series filed under Cavia porcellus [7], the inhibition result was “inactive”.

As for `CCCCCCCCCCCC(=O)Nc1ccc2ccn(Cc3ccc(C(=O)O)cc3OC)c2c1`, in the series filed under Cavia porcellus [8], the inhibition entry was “inactive”.

`CCCCCC(=O)Nc1ccc2ccn(Cc3ccc(C(=O)O)cc3OC)c2c1` registered a pKB in series [9] of 6. Further, the inhibition at 5 µM in the series filed under Cavia porcellus [10] worked out at 70%. The Selectivity ratio in series [11] came to 100.

As to `COc1cc(C(=O)O)ccc1Cn1ccc2ccc(NC(=O)OC3CCCC3)cc21`, the inhibition at 0.1 µM in the series listed under Cavia porcellus [12] is 61%. Moreover, the Protection in the series with Cavia porcellus [13] came out at 23%.

For orientation: inhibition means the drop in the measured response relative to a control, in per cent. The pKB is the negative decadic logarithm of the KB, by convention in mol/L. The low end stands for a large KB, the high end for a small KB.

For the origin of these results see ChEMBL document CHEMBL1125163, “Evolution of a series of peptidoleukotriene antagonists: synthesis and structure-activity relationships of 1,6-disubstituted indoles and indazoles” (J Med Chem, 1990).
